In ChEMBL document CHEMBL2150980 (Eur J Med Chem, 2012):

How the values were obtained:
[1] = target: T1, Adrenergic receptor alpha-2 (Rattus norvegicus, UniProt P22086+P19328+P22909); test: Antagonist activity at alpha2 adrenoceptor in Sprague-Dawley rat prostatic vas deferens assessed as suppression of clonidine-mediated inhibition of twitch response after 30 mins; format: functional, tissue-based
T1 sequence (P22086 whole entry): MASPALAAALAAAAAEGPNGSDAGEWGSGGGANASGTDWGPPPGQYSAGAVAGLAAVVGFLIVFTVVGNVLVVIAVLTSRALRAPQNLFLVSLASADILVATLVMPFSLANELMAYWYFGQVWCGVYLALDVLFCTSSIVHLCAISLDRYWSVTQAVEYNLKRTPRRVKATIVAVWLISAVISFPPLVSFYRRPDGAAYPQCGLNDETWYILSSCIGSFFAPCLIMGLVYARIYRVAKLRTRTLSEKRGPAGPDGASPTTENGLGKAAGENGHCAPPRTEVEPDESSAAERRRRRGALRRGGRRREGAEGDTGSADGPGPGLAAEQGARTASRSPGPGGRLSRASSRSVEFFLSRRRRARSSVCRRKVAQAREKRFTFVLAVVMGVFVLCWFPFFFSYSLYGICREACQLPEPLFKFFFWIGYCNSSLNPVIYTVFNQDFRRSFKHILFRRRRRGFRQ
T1 sequence (P19328 whole entry): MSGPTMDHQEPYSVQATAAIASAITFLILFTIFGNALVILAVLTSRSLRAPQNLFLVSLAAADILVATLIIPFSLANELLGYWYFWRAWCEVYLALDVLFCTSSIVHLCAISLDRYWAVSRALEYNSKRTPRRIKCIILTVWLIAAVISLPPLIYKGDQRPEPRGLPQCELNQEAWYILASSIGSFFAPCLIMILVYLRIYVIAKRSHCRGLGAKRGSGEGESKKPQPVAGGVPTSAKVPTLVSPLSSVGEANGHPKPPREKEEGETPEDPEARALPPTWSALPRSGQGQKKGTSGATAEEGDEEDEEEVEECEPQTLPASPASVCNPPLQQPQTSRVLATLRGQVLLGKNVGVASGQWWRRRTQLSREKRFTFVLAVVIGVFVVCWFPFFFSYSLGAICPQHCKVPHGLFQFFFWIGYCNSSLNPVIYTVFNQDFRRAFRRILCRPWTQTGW
T1 sequence (P22909 whole entry): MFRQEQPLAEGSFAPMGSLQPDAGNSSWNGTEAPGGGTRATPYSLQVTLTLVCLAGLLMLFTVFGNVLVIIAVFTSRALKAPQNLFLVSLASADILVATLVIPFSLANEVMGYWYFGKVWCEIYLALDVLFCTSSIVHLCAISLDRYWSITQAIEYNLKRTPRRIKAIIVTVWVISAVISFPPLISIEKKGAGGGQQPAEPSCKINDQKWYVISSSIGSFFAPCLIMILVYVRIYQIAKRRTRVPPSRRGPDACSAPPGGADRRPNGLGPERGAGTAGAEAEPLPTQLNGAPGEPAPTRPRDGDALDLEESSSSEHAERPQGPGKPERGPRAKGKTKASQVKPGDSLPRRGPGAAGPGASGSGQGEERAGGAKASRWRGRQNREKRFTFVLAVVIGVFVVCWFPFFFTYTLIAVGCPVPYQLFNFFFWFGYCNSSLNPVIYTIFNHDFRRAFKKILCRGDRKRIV
Procedure, shortened: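 Prostatic vas deferens segments (1.5–2 cm) in Krebs at 37 °C, field-stimulated at 0.1 Hz with 3 ms square pulses, 20–40 V. Equilibrated 1 h at 0.35 g resting tension.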

[2] = target: T2, Alpha-1A adrenergic receptor (Homo sapiens, UniProt P35348); test: Displacement of [3H]prazosin from human cloned alpha1A adrenoceptor expressed in CHO cell membranes after 30 mins by liquid scintillation counter
T2 sequence (P35348 whole entry): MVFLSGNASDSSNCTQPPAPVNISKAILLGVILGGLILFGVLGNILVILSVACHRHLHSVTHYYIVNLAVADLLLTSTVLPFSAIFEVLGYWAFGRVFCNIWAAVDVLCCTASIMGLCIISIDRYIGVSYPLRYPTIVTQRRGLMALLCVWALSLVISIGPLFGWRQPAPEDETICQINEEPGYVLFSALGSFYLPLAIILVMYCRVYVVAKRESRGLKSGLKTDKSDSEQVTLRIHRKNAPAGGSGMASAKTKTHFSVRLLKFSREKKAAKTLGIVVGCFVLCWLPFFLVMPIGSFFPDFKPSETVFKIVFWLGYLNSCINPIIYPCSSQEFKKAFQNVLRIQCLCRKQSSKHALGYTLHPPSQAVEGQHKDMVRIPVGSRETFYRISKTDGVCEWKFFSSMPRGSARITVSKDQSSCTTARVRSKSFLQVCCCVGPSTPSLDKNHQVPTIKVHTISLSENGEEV
Procedure, shortened: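 Membranes incubated 30 min at 25 °C with 0.5 nM [3H]-prazosin ± compound (0.3–1000 nM) in 50 mM buffer, pH 7.7, containing pargyline and 0.1% ascorbic acid. Unlabelled prazosin defined nonspecific binding. GF/B filtration, scintillation counting.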

[3] = target: T3, Alpha-1D adrenergic receptor (Rattus norvegicus, UniProt P23944); test: Antagonist activity at alpha1D adrenoceptor in Sprague-Dawley rat thoracic aorta assessed as inhibition of noradrenaline-induced contractions after 30 mins; format: functional, tissue-based; settings: read-out: pA2 (converted)
T3 sequence (P23944 whole entry): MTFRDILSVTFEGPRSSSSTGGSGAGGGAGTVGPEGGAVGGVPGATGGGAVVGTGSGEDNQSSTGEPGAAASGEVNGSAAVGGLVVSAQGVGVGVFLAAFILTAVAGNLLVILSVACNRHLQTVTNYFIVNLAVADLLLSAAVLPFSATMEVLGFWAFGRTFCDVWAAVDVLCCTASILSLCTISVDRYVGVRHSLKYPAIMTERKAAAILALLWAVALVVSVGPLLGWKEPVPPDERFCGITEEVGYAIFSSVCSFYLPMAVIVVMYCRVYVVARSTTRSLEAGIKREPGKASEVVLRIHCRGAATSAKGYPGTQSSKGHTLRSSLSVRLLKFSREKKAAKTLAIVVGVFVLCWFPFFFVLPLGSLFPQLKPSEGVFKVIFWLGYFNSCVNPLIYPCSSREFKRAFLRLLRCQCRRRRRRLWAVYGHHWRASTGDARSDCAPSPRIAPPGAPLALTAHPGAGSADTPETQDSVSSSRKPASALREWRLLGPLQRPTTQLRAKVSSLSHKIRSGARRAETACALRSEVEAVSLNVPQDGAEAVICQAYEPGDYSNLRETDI

Row | Structure (SMILES) | pA2 [1] | Ki [2] [nM] | Kb [3] [nM]
1 | COc1cccc(OC)c1OCCNC[C@H]1COc2c(OC)cccc2O1.Cl | 5.67 | 24 | 5.75
2 | COc1cccc(OC)c1OCCNC[C@H]1COc2cccc(OC)c2O1.Cl | 6.23 | 0.912 | 11.7
3 | COc1cccc(OC)c1OCCNC[C@H]1COc2cccc(F)c2O1.Cl | 6.26 | 0.646 | 9.33
4 | COc1cccc(OC)c1OCCNC[C@H]1COc2cccc(Cl)c2O1.Cl | 6.02 | 0.891 | 3.02
5 | COc1cccc(OC)c1OCCNC[C@H]1COc2cccc(O)c2O1.Cl | < 5 | 2.19 | 51.3
